Assay results: ChEMBL document CHEMBL4346701, “Synthesis and biological evaluation of tryptophan-derived rhodanine derivatives as PTP1B inhibitors and anti-bacterial agents” (Eur J Med Chem, 2019)
pIC50: −log10 of the molar value. ≈ marks a conversion by molar mass, not a printed value.

How the values were obtained:
Staphylococcus aureus [1] = assay: Potency index, ratio of MIC of norfloxacin to MIC of compound for antibacterial activity against Methicillin-resistant Staphylococcus aureus CCARM 3506 assessed as reduction in bacterial cell growth incubated for 24 hrs by ELISA; type: functional
Staphylococcus aureus [2] = assay: Potency index, ratio of MIC of oxacillin to MIC of compound for antibacterial activity against Methicillin-resistant Staphylococcus aureus CCARM 3167 assessed as reduction in bacterial cell growth incubated for 24 hrs by ELISA; type: functional
Pseudomonas aeruginosa = assay: Antibacterial activity against Pseudomonas aeruginosa 2742 assessed as reduction in bacterial cell growth incubated for 24 hrs by ELISA; type: functional; details: Pseudomonas aeruginosa, 2742, 24 h
Method in brief: (§1)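 MIC determined by serial dilution in 96-well microtiter plates. Strains used were E. coli 1924 and P. aeruginosa 2742 (Gram-negative), S. mutans 3289 (Gram-positive) and the fungus C. albicans 7535. Gatifloxacin, moxifloxacin, norfloxacin and oxacillin served as antibacterial reference agents, and fluconazole as the antifungal reference.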

Staphylococcus aureus [3] = assay: Antibacterial activity against Staphylococcus aureus RN4220 assessed as reduction in bacterial cell growth incubated for 24 hrs by ELISA; type: functional; details: RN4220, 24 h
Method in brief: (§2)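 MICs determined by serial dilution in 96-well microtiter plates. The strain panel included Gram-positive S. aureus strains and multidrug-resistant clinical isolates. Gatifloxacin, moxifloxacin, norfloxacin and oxacillin served as antibacterial positive controls.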

Staphylococcus aureus [4] = assay: Antibacterial activity against Staphylococcus aureus KCTC503 assessed as reduction in bacterial cell growth incubated for 24 hrs by ELISA; type: functional; details: KCTC503, 24 h; method in brief: as §2
Staphylococcus aureus [5] = assay: Antibacterial activity against Staphylococcus aureus KCTC209 assessed as reduction in bacterial cell growth incubated for 24 hrs by ELISA; type: functional; details: KCTC209, 24 h; method in brief: as §2
Staphylococcus aureus [6] = assay: Potency index, ratio of MIC of oxacillin to MIC of compound for antibacterial activity against Methicillin-resistant Staphylococcus aureus CCARM 3506 assessed as reduction in bacterial cell growth incubated for 24 hrs by ELISA; type: functional
Candida albicans = assay: Antifungal activity against Candida albicans 7535 assessed as reduction in bacterial cell growth incubated for 24 hrs by ELISA; type: functional; details: Candida albicans, 7535, 24 h; method in brief: as §1
Staphylococcus aureus [7] = assay: Antibacterial activity against Methicillin-resistant Staphylococcus aureus CCARM 3167 assessed as reduction in bacterial cell growth incubated for 24 hrs by ELISA; type: functional; details: CCARM 3167, 24 h; method in brief: as §2
Staphylococcus aureus [8] = assay: Antibacterial activity against Quinolone-resistant Staphylococcus aureus CCARM 3505 assessed as reduction in bacterial cell growth incubated for 24 hrs by ELISA; type: functional; details: CCARM 3505, 24 h; method in brief: as §2
Staphylococcus aureus [9] = assay: Antibacterial activity against Methicillin-resistant Staphylococcus aureus CCARM 3506 assessed as reduction in bacterial cell growth incubated for 24 hrs by ELISA; type: functional; details: CCARM 3506, 24 h; method in brief: as §2
Staphylococcus aureus [10] = assay: Antibacterial activity against Quinolone-resistant Staphylococcus aureus CCARM 3519 assessed as reduction in bacterial cell growth incubated for 24 hrs by ELISA; type: functional; details: CCARM 3519, 24 h; method in brief: as §2
Staphylococcus aureus [11] = assay: Potency index, ratio of MIC of norfloxacin to MIC of compound for antibacterial activity against Methicillin-resistant Staphylococcus aureus CCARM 3167 assessed as reduction in bacterial cell growth incubated for 24 hrs by ELISA; type: functional
[12] = biological target: T1, Tyrosine-protein phosphatase non-receptor type 1 (Homo sapiens, UniProt P18031); assay: Inhibition of human recombinant GST-tagged PTP1B expressed in Escherichia coli BL21 (DE3) using pNPP as substrate measured for 2 mins by colorimetric analysis
T1 sequence (P18031 whole entry): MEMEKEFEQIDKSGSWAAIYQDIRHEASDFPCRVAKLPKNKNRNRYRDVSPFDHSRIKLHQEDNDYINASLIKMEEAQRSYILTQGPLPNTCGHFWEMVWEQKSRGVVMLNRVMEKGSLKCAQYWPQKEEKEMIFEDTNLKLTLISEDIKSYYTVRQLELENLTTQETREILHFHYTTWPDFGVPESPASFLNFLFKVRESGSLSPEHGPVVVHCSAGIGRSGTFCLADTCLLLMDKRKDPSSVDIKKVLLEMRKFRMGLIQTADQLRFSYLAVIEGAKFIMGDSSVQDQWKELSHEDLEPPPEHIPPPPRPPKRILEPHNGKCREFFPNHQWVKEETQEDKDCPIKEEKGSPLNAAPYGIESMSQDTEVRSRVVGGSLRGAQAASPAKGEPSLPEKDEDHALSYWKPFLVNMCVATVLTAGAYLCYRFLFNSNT

Escherichia coli = assay: Antibacterial activity against Escherichia coli 1924 assessed as reduction in bacterial cell growth incubated for 24 hrs by ELISA; type: functional; details: Escherichia coli, 1924, 24 h; method in brief: as §1
Streptococcus mutans = assay: Antibacterial activity against Streptococcus mutans KCTC3289 assessed as reduction in bacterial cell growth incubated for 24 hrs by ELISA; type: functional; details: KCTC3289, 24 h; method in brief: as §1
[13] = biological target: T2, Tyrosine-protein phosphatase non-receptor type 2 (Homo sapiens, UniProt P17706); assay: Inhibition of human recombinant GST-tagged TCPTP (catalytic domain […] residues) expressed in Escherichia coli BL21 (DE3) using pNPP as substrate measured for 2 mins by colorimetric analysis
T2 sequence (P17706 whole entry): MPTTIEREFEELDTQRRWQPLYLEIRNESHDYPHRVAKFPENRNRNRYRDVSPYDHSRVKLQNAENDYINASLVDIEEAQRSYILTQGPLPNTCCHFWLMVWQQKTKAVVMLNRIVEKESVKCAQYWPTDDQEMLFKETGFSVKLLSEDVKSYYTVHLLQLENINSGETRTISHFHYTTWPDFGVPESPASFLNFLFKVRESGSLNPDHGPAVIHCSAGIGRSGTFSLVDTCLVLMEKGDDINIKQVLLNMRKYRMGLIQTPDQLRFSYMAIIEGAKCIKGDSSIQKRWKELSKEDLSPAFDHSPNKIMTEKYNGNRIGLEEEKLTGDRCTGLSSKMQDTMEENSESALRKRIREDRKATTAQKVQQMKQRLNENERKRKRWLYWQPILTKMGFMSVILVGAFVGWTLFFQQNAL

[14] = biological target: Tyrosine-protein phosphatase non-receptor type 6 (Homo sapiens, UniProt P29350); assay: Inhibition of human recombinant GST-tagged SHP1 (catalytic domain 244 to 570 residues) expressed in Escherichia coli BL21 (DE3) using pNPP as substrate measured for 2 mins by colorimetric analysis
Method in brief: (§3)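 pNPP hydrolysis assay. IC50 was derived by regression analysis and given as mean ± SD of three replications.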

[15] = biological target: T3, Tyrosine-protein phosphatase non-receptor type 11 (Homo sapiens, UniProt Q06124); assay: Inhibition of human recombinant GST-tagged SHP2 (catalytic domain […] residues) expressed in Escherichia coli BL21 (DE3) using pNPP as substrate measured for 2 mins by colorimetric analysis; method in brief: as §3
T3 sequence (Q06124 whole entry): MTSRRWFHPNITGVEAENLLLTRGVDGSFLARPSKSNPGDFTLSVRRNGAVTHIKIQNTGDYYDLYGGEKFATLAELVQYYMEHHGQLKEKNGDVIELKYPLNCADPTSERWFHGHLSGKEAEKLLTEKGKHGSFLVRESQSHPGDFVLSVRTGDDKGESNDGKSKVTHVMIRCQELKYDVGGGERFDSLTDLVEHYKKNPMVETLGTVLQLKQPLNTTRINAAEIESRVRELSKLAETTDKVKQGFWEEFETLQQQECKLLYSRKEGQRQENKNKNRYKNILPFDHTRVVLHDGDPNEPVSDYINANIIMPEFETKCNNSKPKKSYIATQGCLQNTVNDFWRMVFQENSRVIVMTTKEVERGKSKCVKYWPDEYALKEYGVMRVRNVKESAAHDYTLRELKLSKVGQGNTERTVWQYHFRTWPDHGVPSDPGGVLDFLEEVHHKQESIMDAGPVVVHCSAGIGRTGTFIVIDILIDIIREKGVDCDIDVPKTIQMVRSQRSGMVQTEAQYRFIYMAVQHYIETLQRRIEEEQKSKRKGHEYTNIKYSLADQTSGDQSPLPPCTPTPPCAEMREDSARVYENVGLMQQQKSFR

[16] = biological target: T4, M-phase inducer phosphatase 2 (Homo sapiens, UniProt P30305); assay: Inhibition of human recombinant GST-tagged CDC25B expressed in Escherichia coli BL21 (DE3) using pNPP as substrate measured for 2 mins by colorimetric analysis; method in brief: as §3
T4 sequence (P30305 whole entry): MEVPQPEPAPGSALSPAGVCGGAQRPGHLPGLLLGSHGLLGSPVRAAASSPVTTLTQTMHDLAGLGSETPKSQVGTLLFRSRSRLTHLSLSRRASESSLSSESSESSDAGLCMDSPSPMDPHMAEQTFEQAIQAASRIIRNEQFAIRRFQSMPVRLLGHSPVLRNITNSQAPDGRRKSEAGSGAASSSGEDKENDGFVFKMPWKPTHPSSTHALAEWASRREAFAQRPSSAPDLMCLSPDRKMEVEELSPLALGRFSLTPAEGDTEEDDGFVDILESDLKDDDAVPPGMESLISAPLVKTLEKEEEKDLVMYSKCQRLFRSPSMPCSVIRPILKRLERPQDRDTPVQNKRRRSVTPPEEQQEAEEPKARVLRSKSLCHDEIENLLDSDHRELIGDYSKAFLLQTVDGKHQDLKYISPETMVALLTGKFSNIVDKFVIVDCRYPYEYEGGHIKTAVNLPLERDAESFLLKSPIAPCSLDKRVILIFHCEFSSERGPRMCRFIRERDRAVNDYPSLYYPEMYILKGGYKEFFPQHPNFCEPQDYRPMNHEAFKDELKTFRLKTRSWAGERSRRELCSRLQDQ

Chain of Tyrosine-protein phosphatase non-receptor type 6 (P29350 whole entry, the tested form may be a part): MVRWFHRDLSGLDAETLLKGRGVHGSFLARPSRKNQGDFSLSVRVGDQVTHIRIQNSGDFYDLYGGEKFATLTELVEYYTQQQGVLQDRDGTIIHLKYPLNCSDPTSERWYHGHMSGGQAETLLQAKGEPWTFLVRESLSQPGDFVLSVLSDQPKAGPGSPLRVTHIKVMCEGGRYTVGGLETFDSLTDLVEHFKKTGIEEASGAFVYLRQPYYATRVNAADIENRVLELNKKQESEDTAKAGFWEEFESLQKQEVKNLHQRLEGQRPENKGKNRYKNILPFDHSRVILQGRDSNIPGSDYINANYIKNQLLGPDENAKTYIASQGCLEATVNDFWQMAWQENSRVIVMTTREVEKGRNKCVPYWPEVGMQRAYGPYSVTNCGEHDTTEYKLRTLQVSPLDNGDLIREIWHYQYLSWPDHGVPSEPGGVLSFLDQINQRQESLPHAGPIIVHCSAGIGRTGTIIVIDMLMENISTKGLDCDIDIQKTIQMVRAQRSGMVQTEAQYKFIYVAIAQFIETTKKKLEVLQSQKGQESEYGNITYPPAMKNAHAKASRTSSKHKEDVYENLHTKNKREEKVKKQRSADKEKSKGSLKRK

Row | SMILES | Ratio (Staphylococcus aureus [1]) | Ratio (Staphylococcus aureus [2]) | MIC (Pseudomonas aeruginosa) | MIC (Staphylococcus aureus [3]) | MIC (Staphylococcus aureus [4]) | MIC (Staphylococcus aureus [5]) | Ratio (Staphylococcus aureus [6]) | MIC (Candida albicans) | MIC (Staphylococcus aureus [7]) | MIC (Staphylococcus aureus [8]) | MIC (Staphylococcus aureus [9]) | MIC (Staphylococcus aureus [10]) | Ratio (Staphylococcus aureus [11]) | pIC50 [12] | MIC (Escherichia coli) | MIC (Streptococcus mutans) | pIC50 [13] | pIC50 [14] | pIC50 [15] | pIC50 [16]
1 | COc1cc(/C=C2\SC(=S)N(C(Cc3c[nH]c4ccccc34)C(=O)O)C2=O)ccc1OCc1ccc(Cl)cc1Cl (configuration not stated) | 4 | 64 | > 64 µg/mL | 2 µg/mL (≈ 3.26 µM) | 2 µg/mL (≈ 3.26 µM) | 2 µg/mL (≈ 3.26 µM) | 64 | > 64 µg/mL | 2 µg/mL (≈ 3.26 µM) | 2 µg/mL (≈ 3.26 µM) | 2 µg/mL (≈ 3.26 µM) | 2 µg/mL (≈ 3.26 µM) | 4 | 6.15 | 2 µg/mL (≈ 3.26 µM) | 2 µg/mL (≈ 3.26 µM) |  |  |  | 
2 | O=C(O)C(Cc1c[nH]c2ccccc12)N1C(=O)/C(=C/c2ccc3cc(OCc4ccc(F)cc4)ccc3c2)SC1=S (configuration not stated) |  |  | > 64 µg/mL | 1 µg/mL (≈ 1.72 µM) | 2 µg/mL (≈ 3.43 µM) | 4 µg/mL (≈ 6.86 µM) |  | > 64 µg/mL | 2 µg/mL (≈ 3.43 µM) | 2 µg/mL (≈ 3.43 µM) | 2 µg/mL (≈ 3.43 µM) | 2 µg/mL (≈ 3.43 µM) |  | 6.35 | 2 µg/mL (≈ 3.43 µM) | 2 µg/mL (≈ 3.43 µM) | 5.95 | 5.82 | 5.37 | 6.42
